{
  "source": "paper PMC5969509",
  "about": "(Chemical Science, 2018)",
  "key": {"PHD2": {"tested_on": "PHD2", "assay": "3CBt capture", "assay_type": "binding, human"}, "PHD3": {"tested_on": "PHD3", "assay": "3CBt capture", "assay_type": "binding, human", "settings": "3CBt 26 µM"}, "PHD2:HIF1-α complex": {"tested_on": "PHD2:HIF1-α complex", "assay": "3CBt capture of PHD:HIF1-α complex from RCC4 cell lysates", "assay_type": "binding", "settings": "RCC4 cells in hypoxia, 3CBt 52 µM, western blot"}, "PHD1": {"tested_on": "PHD1", "assay": "3CBt capture", "assay_type": "binding, human", "settings": "protein 10 µM, 3CBt 26 µM, Coomassie SDS-PAGE"}, "[1]": {"molecular_target": "catalytic domain of PHD2 (residues 181–426, tPHD2) with N-terminal His-tag and C-terminal biotinylation (tPHD2_(HisBio)) (human) (UniProt Q9GZT9)", "sequence (Q9GZT9 181-426)": "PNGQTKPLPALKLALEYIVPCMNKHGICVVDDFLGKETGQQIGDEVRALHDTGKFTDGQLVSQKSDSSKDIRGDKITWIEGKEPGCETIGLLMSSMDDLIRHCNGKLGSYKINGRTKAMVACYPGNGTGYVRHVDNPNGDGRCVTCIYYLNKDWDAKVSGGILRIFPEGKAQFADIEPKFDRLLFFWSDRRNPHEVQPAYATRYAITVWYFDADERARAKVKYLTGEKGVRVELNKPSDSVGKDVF", "assay": "BLI"}, "[2]": {"molecular_target": "catalytic domain of PHD2 (residues 181–426, tPHD2) with N-terminal His-tag and C-terminal biotinylation (tPHD2_(HisBio)) (human) (UniProt Q9GZT9)", "assay": "BLI", "remark": "listed apart in the source"}, "tPHD2": {"molecular_target": "tPHD2 (Homo sapiens, UniProt Q9GZT9)", "sequence (Q9GZT9 181-426)": "as above", "assay": "Biolayer interferometry, tPHD2 immobilised via N-terminal His-tag", "assay_type": "binding", "settings": "BLI; tPHD2 denatured chemically or thermally"}, "[3]": {"molecular_target": "tPHD2HisBio (catalytic domain of PHD2, residues 181-426) (Homo sapiens, UniProt Q9GZT9)", "sequence (Q9GZT9 181-426)": "as above", "assay": "Biolayer interferometry, tPHD2HisBio immobilised via C-terminal biotin", "assay_type": "binding", "outline": "(§1)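 Recombinant protein (tPHD2HisBio or KDM4A) was expressed in E. coli BL21 (DE3) and loaded onto biosensors. Binding was measured by biolayer interferometry as cycles of association and dissociation across a dilution series of test peptide. A DMSO-only sensor included in each run was subtracted to correct for drift, and the traces were fitted globally.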"}, "KDM4A": {"tested_on": "KDM4A", "assay": "Biolayer interferometry, binding to KDM4A", "set-up": "species or system human", "settings": "BLI, 3-fold dilution series", "outline": "as §1"}},
  "note": "Where two headings read alike, the source gives them in different places. Positions of bridges follow the written chain, without caps; N, C: chain ends. Non-standard residues stand in square brackets, D forms with d. Residues, ends and D or L forms follow the SMILES beside them.",
  "data": [
    {"compound": "DYVWL T DT W VL SRTCGSGSGSZ (sidechain bridge or staple) [3CBt]", "values": [
      {"measurement": "capture of endogenous PHD2 from Hep3B cell lysates", "setting": "PHD2; hypoxic (1% O2) Hep3B cells, western blot, 3CBt 13 µM", "result": "could be captured"},
      {"measurement": "recovery of recombinant full-length PHD2", "setting": "PHD2; protein 10 µM, 3CBt 26 µM, Coomassie SDS-PAGE", "result": "recovered in a 3CBt-dependent manner"},
      {"measurement": "recovery of isolated recombinant tPHD2", "setting": "PHD2; streptavidin magnetic beads, Coomassie SDS-PAGE, tPHD2 100 nM, 3CBt 520 nM", "result": "High levels of tPHD2 recovery"},
      {"measurement": "capture of endogenous PHD3 from Hep3B cell lysates", "setting": "PHD3; hypoxic conditions, western blot", "result": "able to affinity purify"},
      {"measurement": "capture of recombinant full length PHD3", "setting": "PHD3; protein 10 µM, Coomassie SDS-PAGE", "result": "able to capture"},
      {"measurement": "co-purification of HIF1-α and PHDs at endogenous levels", "setting": "PHD2:HIF1-α complex", "result": "could co-purify HIF1-α and PHDs at endogenous levels"},
      {"measurement": "capture of recombinant full length PHD1", "setting": "PHD1", "result": "able to capture"}
    ]},
    {"compound": "C-terminal oxygen dependent domain (CODD), a fragment peptide of HIF1-α", "values": [
      {"measurement": "Kd", "setting": "[1]", "result": 6.3, "unit": "µM"},
      {"measurement": "Kd", "setting": "[2]", "result": 5.2, "unit": "µM"}
    ]},
    {"compound": "CC(C)C[C@@H]1NC(=O)[C@H](Cc2c[nH]c3ccccc23)NC(=O)[C@H](C(C)C)NC(=O)[C@@H](Cc2ccc(O)cc2)NC(=O)CSC[C@@H](C(N)=O)NC(=O)[C@H]([C@@H](C)O)NC(=O)[C@H](CCCNC(=N)N)NC(=O)[C@H](CO)NC(=O)[C@H](CC(C)C)NC(=O)[C@H](C(C)C)NC(=O)[C@H](Cc2c[nH]c3ccccc23)NC(=O)[C@H]([C@@H](C)O)NC(=O)[C@H](CC(=O)O)NC(=O)[C@H]([C@@H](C)O)NC1=O", "note": "[3C] ({CH2CO}-[dY]VWLTDTWVLSRTC-NH2; thioether N-14)", "values": [
      {"measurement": "binding to denatured tPHD2", "setting": "tPHD2", "result": "abolished"},
      {"measurement": "Kd", "setting": "[3]", "result": 0.00027, "unit": "µM"},
      {"measurement": "dissociative half-life t1/2", "setting": "[3]; BLI, C-terminal biotin immobilisation", "result": 1.13, "unit": "h"},
      {"measurement": "binding to KDM4A", "setting": "KDM4A", "result": "almost no detectable binding"}
    ]}
  ]
}
